In ChEMBL document CHEMBL4425094, “Novel Benzo[a]quinolizidine Analogs Induce Cancer Cell Death through Paraptosis and Apoptosis” (J Med Chem, 2016):
Calls of active or inactive are those of the source. No cut-off for these calls is given here.

Columns and labels:
PC-3 [1] = assay: Induction of cell cycle arrest in human PC3 cells assessed as accumulation in G0/G1 phase at 2 uM after 24 hrs by […]propidium iodide based flow cytometric analysis (reference value: 43.5 to 62.5 %); type: functional
PC-3 [2] = assay: Induction of cell cycle arrest in human PC3 cells assessed as accumulation in G2 phase at 1 uM after 24 hrs by […]propidium iodide based flow cytometric analysis (reference value: 16.3 to 25 %); type: functional
PC-3 [3] = assay: Induction of apoptosis in human PC3 cells assessed as late apoptotic cells at 0.5 uM after 24 hrs by Annexin V-FITC/propidium iodide based flow cytometric analysis (reference value: 1.1 %); type: functional
Procedure, shortened: (§1)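 PC3 cells exposed to 0.5, 1 or 2 μM for 24 h, then stained with Annexin V-FITC and PI and analyzed by FACSCalibur flow cytometry. Populations assigned as necrotic (Annexin V−/PI+), late apoptotic (double positive), normal (Annexin V−/PI−) and early apoptotic (Annexin V+/PI−). DMSO vehicle control.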

PC-3 [4] = assay: Induction of apoptosis in human PC3 cells assessed as late apoptotic cells at 2 uM after 24 hrs by Annexin V-FITC/propidium iodide based flow cytometric analysis (reference value: 1.1 %); type: functional; procedure, shortened: as §1
PC-3 [5] = assay: Induction of apoptosis in human PC3 cells assessed as PARP cleavage after 24 hrs by Western blot analysis; type: functional, cell-based
Procedure, shortened: (§2)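 PC3 cells in RPMI 1640 with 10% FBS, treated with compound for timed intervals. DMSO vehicle control. Lysis in RIPA buffer, 40 μg protein per lane on SDS-PAGE, transfer to nitrocellulose. Primary antibodies overnight at 4 °C, HRP-secondary 45 min, ECL detection. GAPDH or β-actin used as loading control.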

PC-3 [6] = assay: Induction of ER stress in human PC3 cells assessed as upregulation of GRP78 after 4 hrs by Western blot analysis; type: functional, cell-based; procedure, shortened: as §2
PC-3 [7] = assay: Induction of ER stress in human PC3 cells assessed as upregulation of CHOP after 24 hrs by Western blot analysis; type: functional, cell-based; procedure, shortened: as §2
PC-3 [8] = assay: Cytotoxicity in human PC3 cells assessed as reduction in cell viability after 24 hrs in presence of CHX by MTT assay; type: functional, cell-based
Procedure, shortened: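 PC3 cells pretreated with 10 μM actinomycin D or 5 μM cycloheximide, then treated with compound for 24 h. Viability by MTT at 570 nm. Vacuolation imaged by phase-contrast microscopy.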

PC-3 [9] = assay: Induction of autophagy in human PC3 cells assessed as conversion of LC3B1 to LC3B2 after 24 hrs by Western blot analysis; type: functional, cell-based; procedure, shortened: as §2
PC-3 [10] = assay: Induction of autophagy in human PC3 cells assessed as vacuole formation at 1 uM after 24 hrs in presence of PI3K inhibitor 3-MA by phase-contrast microscopic analysis; type: functional, cell-based
Procedure, shortened: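 PC3 cells were pretreated with the autophagy inhibitor (3-MA or E64d), then exposed to 1 μM test agent for 24 h. Morphology was imaged by phase-contrast microscopy, and viability was read by MTT at 570 nm. Comparison was against agent-only cells.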

[11] = Toxicity in athymic Balb/c mouse assessed as body weight loss at 15 mg/kg, ip administered every 2 days for 18 days; type: organism-based; details: in vivo
Procedure, shortened: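 Male athymic BALB/c-nu mice bearing subcutaneous PC3M-luc-C6 xenografts, n = 5 per group. Dosing was 15 mg/kg i.p. every 2 days for 18 days versus placebo and docetaxel 15 mg/kg groups. Body weight was recorded over the treatment period.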

**Q.** With `Cc1cc(C)cc(COc2cc3c(cc2OCc2cc(C)cc(C)c2)[C@@H]2C[C@H](O)C[C@@H](C)N2CC3)c1` (racemic) as the compound, how does the Activity (PC-3 [1]) read?
**A.** 80.2 - 81.4%

**Q.** What about the Activity (PC-3 [2]) of the same compound?
**A.** 11.9 - 14.5%

**Q.** What about the Activity (PC-3 [3]) of the same compound?
**A.** 1.2%

**Q.** And the Activity (PC-3 [4])?
**A.** 36.4%

**Q.** What about the Activity (PC-3 [5]) of the same compound?
**A.** Active

**Q.** What about the Activity (PC-3 [6]) of the same compound?
**A.** Active

**Q.** What about the Activity (PC-3 [7]) of the same compound?
**A.** Active

**Q.** What about the Activity (PC-3 [8]) of the same compound?
**A.** inactive

**Q.** And the Activity (PC-3 [9])?
**A.** Active

**Q.** And the Activity (PC-3 [10])?
**A.** inactive

**Q.** And the Activity [11]?
**A.** 16.3 g
